Series [1] deals with PSMA expressed on LNCaP cells (Homo sapiens, UniProt Q04609). Briefly: competitive cell-binding assay with PSMA-positive LNCaP cells.
Series [2] is described as follows: biodistribution analysis in LNCaP tumor-bearing mice. Format: in vivo, NMRI nu/nu mice. Particulars: high molar activity, approximately 10 MBq. An outline of the steps: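 Mice bearing LNCaP tumours (100–500 mm3) were injected with approximately 10 MBq of the 68Ga-labelled test compound, giving groups at high molar activity (low peptide amount) and low molar activity (high peptide amount). Organ distribution was determined in three mice per condition. Labelling was done at pH 4.2, 98°C, for 10 min in HEPES.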

PSMA expressed on LNCaP cells, sequence (Q04609 whole entry): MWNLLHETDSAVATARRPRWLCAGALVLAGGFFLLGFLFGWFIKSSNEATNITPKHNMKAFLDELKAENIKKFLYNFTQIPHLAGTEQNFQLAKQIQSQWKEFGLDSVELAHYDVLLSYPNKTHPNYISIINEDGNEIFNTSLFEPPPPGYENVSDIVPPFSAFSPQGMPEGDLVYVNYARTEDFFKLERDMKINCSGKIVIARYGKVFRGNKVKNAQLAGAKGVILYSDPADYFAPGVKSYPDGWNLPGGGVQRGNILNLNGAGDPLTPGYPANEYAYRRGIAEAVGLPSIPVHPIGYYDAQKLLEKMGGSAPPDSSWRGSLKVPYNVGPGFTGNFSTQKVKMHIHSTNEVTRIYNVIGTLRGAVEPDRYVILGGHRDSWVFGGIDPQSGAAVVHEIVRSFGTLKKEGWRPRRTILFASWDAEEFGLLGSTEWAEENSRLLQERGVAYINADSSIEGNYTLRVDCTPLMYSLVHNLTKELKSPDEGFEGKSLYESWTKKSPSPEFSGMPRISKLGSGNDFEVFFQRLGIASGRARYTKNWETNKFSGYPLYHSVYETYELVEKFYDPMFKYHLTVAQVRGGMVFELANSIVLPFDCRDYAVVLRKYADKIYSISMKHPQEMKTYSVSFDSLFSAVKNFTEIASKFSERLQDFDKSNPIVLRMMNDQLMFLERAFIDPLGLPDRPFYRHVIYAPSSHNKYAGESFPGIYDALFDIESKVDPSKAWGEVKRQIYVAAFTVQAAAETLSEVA

Consider `O=C(O)CCc1ccc(O)c(CN(CCN(CC(=O)O)Cc2cc(CCC(=O)NCCCCCC(=O)NCCCC[C@H](NC(=O)N[C@@H](CCC(=O)O)C(=O)O)C(=O)O)ccc2O)CC(=O)O)c1` [PSMA-11], for which the IC50 (as a rule, the point on the concentration scale where inhibition reaches its midpoint) in series [1] amounted to 14.8 ± 1.2 nM.
For `O=C([O-])CN(CCN(CC(=O)[O-])Cc1cc(CCC(=O)NCCCCCC(=O)NCCCC[C@H](NC(=O)N[C@@H](CCC(=O)O)C(=O)O)C(=O)O)ccc1[O-])Cc1cc(CCC(=O)O)ccc1[O-].[68Ga+3].[OH3+]` [[^68Ga]Ga-PSMA-11], in series [2] (LNCaP tumor), the Tumor is reported as 2.99 SUV (g/g). Further, in series [2], the Adrenals is reported as 3.11 SUV (g/g), the BAT is on record as 0.10 SUV (g/g), the Blood is 0.06 SUV (g/g) and the Brain is given as 0.01 SUV (g/g). Further, in series [2], the Femur is on record as 0.04 SUV (g/g), the Heart is 0.09 SUV (g/g), the Kidneys is 50.79 SUV (g/g) and the Liver was 0.11 SUV (g/g). In series [2], the Lung was 0.45 SUV (g/g), the Muscle is reported as 0.04 SUV (g/g), the Pancreas is 0.29 SUV (g/g) and the Ratio tumor/muscle is on record as 70.87. For the same molecule, in series [2], the Skin was 0.09 SUV (g/g), the Spleen is given as 1.53 SUV (g/g), the Subm. gl. was 0.29 SUV (g/g) and the Testes is reported as 0.22 SUV (g/g). Besides, in series [2], the WAT is on record as 0.33 SUV (g/g).

The values are drawn from publication PMC6791425 (Oncoimmunology, 2019).
